# Compound activity deposited in PubChem by SRMLSC.
# The full list was thinned out, with hits kept by preference.
# H69AR inhibit – blocks growth of human H69AR lung tumor cells; H69AR lung tumor viability, ATP luminescence, 72 h; active compounds read low; viability, % at 10 µM; 6% of 85,000 active;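 active = viability at or below 40%; inactive = viability above 40%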;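 also: multidrug resistant small cell line overexpressing MRP-1 efflux transporter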
# Fibroblast inh – blocks proliferation of human lung fibroblasts. viability, % at 10 µM. LL 47 human lung fibroblast viability, ATP luminescence; active compounds read low. 1.1% of 85,000 active;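 active = viability at or below 50% in the single dose screen; inactive = viability above 50%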;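 also: compound exposure lasted 72 h before the ATP readout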
#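 material = human LL 47 lung fibroblast cells | dosing = compounds added from tenfold dosing solution, 0.1% DMSO final | timing = overnight cell rest, 72 h compound treatment at 37 °C | measured by = CellTiter-Glo luminescence measuring cellular ATP | evaluation = % viability versus median cells-only luminescence | control set = cell-only wells, no compound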
# HCT116 PTEN-null – growth suppressors of cells with PTEN tumor suppressor deletion; AID 827; viability, % at 10 µM; 1.2% of 140,000 active; HCT116 PTEN-null viability, CellTiter-Glo, 60 h; active compounds read low;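 active = viability at or below a set limit, 4 SD under the median of all tested compounds, cut at about 3.7% in these data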;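 also: PTEN knockout HCT116 line with beta catenin targeted HCT116 as companion control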
# bCat KO growth – beta-catenin-lacking colon tumor cell growth suppression | HCT116 beta-catenin knockout viability, CellTiter-Glo, 60 h; active compounds read low | viability, % at 10 µM | 1.5% of 140,000 active | AID 818;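 active = viability at or under a set limit, the compound median less 4 SD, cut at about 6% in these data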
# HUVEC prolif 384 – blocks proliferation of human endothelial cells | HUVEC proliferation, CellTiter-Glo luminescence, 72 h; active compounds read low | viability, % at 10 µM (by protocol) | 1.1% of 86,000 active | AID 648;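 active = viability at or below 30%; inactive = viability above 30%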
# A number is an active result; – = inactive; · = not tested or not shown.
SMILES,H69AR inhibit,Fibroblast inh,HCT116 PTEN-null,bCat KO growth,HUVEC prolif 384
CCCn1c(NC(=O)C2CCN(S(=O)(=O)c3cccs3)CC2)nc2ccccc21,38.5,–,–,–,–
O=C(Nc1ncnc2sc3c(c12)CCCCC3)c1ccc(F)cc1,40,–,–,–,–
COc1ccc(S(=O)(=O)N2CCCCCC2)cc1N(C)S(=O)(=O)c1ccc(C)cc1,·,·,–,–,·
N#CC1=C(N)C(C#N)(C#N)C2(CCC3(CC2)OCCO3)C2CC3(CC=C12)OCCO3 (configuration not stated),–,–,–,–,–
O=C(CN1CCOCC1)Nc1ncc(Cc2cccc(Cl)c2Cl)s1,·,·,–,–,·
CCCn1c(NC(=O)c2ccccc2)nc2ccccc21,30.9,–,–,–,–
O=C(C[n+]1cc2ccccc2c2ccccc21)c1ccccc1,·,·,–,–,·
Cc1nonc1C(=O)N/N=C/c1cccc(O)c1,·,·,–,–,·
Cc1cc(NC(=O)CSc2cn(CCNC(=O)c3ccc(Cl)cc3)c3ccccc23)no1,–,–,–,–,–
CS(=O)c1nc(-c2ccc(Br)cc2)cc(-c2ccccc2)c1C#N (configuration not stated),1.5,6.6,1.8,1.8,9.9
CCOC(=O)c1c(C)[nH]c(C(=O)OCCOc2ccccc2C)c1C,·,·,–,–,·
Cc1ccc2nc(NNC(=O)c3ccc(S(=O)(=O)N4CCc5ccccc5C4)cc3)sc2c1,·,·,–,3.8,·
COc1ccc(N(CC(=O)Nc2cc(C)ccc2OC)S(=O)(=O)c2c(C)noc2C)cc1,13,–,–,–,–
C/C(CCC12CC3CC(CC(C3)C1)C2)=N\NC(N)=S,12.9,–,–,–,–
COCCNC(=O)COC(=O)/C=C/c1c(C)nn(Cc2ccc(Cl)cc2Cl)c1Cl,–,–,–,–,–
COc1ccccc1C(=O)Oc1cc(N)n(S(=O)(=O)c2ccc(C)cc2)n1,·,·,–,–,·
COc1ccc(C(=O)CN2C(=O)C(C)(C)Oc3ccc(C(=O)N4CCCCCC4)cc32)cc1,–,–,–,–,–
O=C(N/N=C/c1ccc(OC(=O)c2ccccc2)c([N+](=O)[O-])c1)c1ccc(O)cc1,·,·,–,–,·
CN1CCN(C(=O)c2ccc(COc3ccc(Cl)cc3Cl)cc2)CC1,–,–,–,–,13
CCOC(=O)/C=C1\Nc2ccccc2OC1=O,·,·,–,–,·
CCOC(=O)c1oc2ccc(S(=O)(=O)n3nc(-c4ccc(OC)cc4)cc3N)cc2c1C,27,–,–,–,–
O=C(Nc1cccc(S(=O)(=O)Nc2ccccc2Cl)c1)c1ccc(N2CCCC2)c([N+](=O)[O-])c1,·,·,–,–,·
N#CC(=C1CCCC1)c1nc(-c2ccccc2O)cs1,29,–,–,–,–
COC(=O)c1cc(=O)n(CCc2ccccc2F)c(=Nc2ccc(F)c(Cl)c2)s1,1.5,16,–,–,8.9
C=CCn1c(=O)c2ccccc2n2c(Sc3nnnn3-c3ccccc3)nnc12,–,·,–,–,–
SMILES,H69AR inhibit,Fibroblast inh,HCT116 PTEN-null,bCat KO growth,HUVEC prolif 384
CCc1nnc2n1N=C(c1ccc(OC)cc1)CS2,19,–,–,–,–
CC1CCCN(C(=O)CSc2cnc3ccccc3n2)C1 (configuration not stated),·,·,–,–,·
O=c1[nH]c(/C=C/c2ccccc2OC(F)F)nc2c1cnn2-c1ccccc1,·,·,–,–,·
CCOc1ccccc1C(=O)Nc1ccc2nc(N3CCN(c4ncccn4)CC3)cc(C)c2c1,0.5,–,·,·,6.2
COc1ccc(-n2c(=O)cc(N3CCN(Cc4ccccc4)CC3)[nH]c2=O)cc1,–,–,–,–,–
CC1CCN(CC(=O)N2CCCc3c2c(=O)oc2ccc(OCc4ccccc4)cc32)CC1,33,–,–,–,–
O=c1cc(CN2CCN(C/C=C/c3ccccc3)CC2)c2cc(O)c(-c3ccccc3)cc2o1,·,·,–,–,·
Cc1ccc(SC(=O)COc2ccccc2C)cc1,1.7,–,·,–,–
CCOc1ccc(Br)cc1S(=O)(=O)Nc1nc(CN2CCOCC2)nc2sc(C)c(C)c12,34,–,–,–,–
CC(=O)c1ccc(N2CCN(C(C)C(=O)NC3CCCc4ccccc43)CC2)cc1 (configuration not stated),·,·,–,–,·
O=C(c1ccco1)N1CCN(C(=O)c2cc(-c3ccccn3)nc3ccc(Cl)cc23)CC1,38.4,–,–,–,–
O=C(Nc1ccc(N2CCCCC2)cc1)c1cncc(Br)c1,–,–,–,–,–
CCCCCCCCOC(=O)CCn1[nH]c(=O)c2ccccc2c1=O,–,–,–,–,–
Cc1ccc(S(=O)(=O)N(Cc2ccc(Cl)cc2)c2ccccc2C(=O)NCc2ccco2)cc1,·,·,–,–,·
COc1ccc(C(=O)Nc2nc3c(s2)Cc2cc(OC)ccc2-3)cc1,–,–,–,–,–
O=C(NNC(=O)c1ccc([N+](=O)[O-])o1)c1ccccc1,–,43,–,–,–
Cc1ccc(-n2c(SCC(=O)NCc3ccco3)nc3sc(C)c(C)c3c2=O)cc1,36,–,–,–,–
COCc1nnc(NC(=O)c2ccc(S(=O)(=O)N3CCCCCC3)cc2)o1,–,–,–,–,–
O=C(CSc1cccc[n+]1[O-])c1cc2ccccc2o1,–,–,2.7,4.7,–
O=[N+]([O-])c1cc(Br)c(O)c(/C=N/Nc2nnnn2-c2cccc3ccccc23)c1,·,·,–,–,·
O=C1N/C(=C\c2ccccc2)c2ccccc21,24,–,–,–,–
CCC(C(=O)OCC(=O)Nc1c(Cl)cccc1Cl)c1ccccc1 (configuration not stated),·,·,–,–,·
CCC(CC)COC(=O)C(C#N)c1nc2ccccc2nc1N1CCN(CC)CC1 (configuration not stated),–,–,–,–,3.2
COC(=O)NNC(=O)Cc1cccc2ccccc12,·,·,–,–,·
Cc1cccc2cc(C(c3nnnn3Cc3ccccc3)N3CCCc4ccccc43)c(=O)[nH]c12 (configuration not stated),·,·,2.7,1.8,·
SMILES,H69AR inhibit,Fibroblast inh,HCT116 PTEN-null,bCat KO growth,HUVEC prolif 384
COc1ccc(C)cc1NC(=O)c1cc2c(C)nc3ccccc3c2o1,–,–,·,·,–
COc1ccc(N(CC(O)Cn2cnc3ccccc32)S(=O)(=O)c2ccc(C)cc2)cc1 (configuration not stated),·,·,–,–,·
O=[N+]([O-])c1ccc(NC(=S)NCCc2ccc(Cl)cc2)cc1,·,·,2.9,3.5,·
N#Cc1ccccc1Cn1c(=O)n(Cc2ccc(C(=O)NCc3ccco3)cc2)c(=O)c2ccccc21,12,–,–,–,26
CN1C2C=C3C(C#N)=C(N)C(C#N)(C#N)[C@@H](c4cccc(F)c4)[C@@H]3C1CC2 (some centres not stated),–,–,–,–,–
Cc1ccc(-c2nnn(CC(=O)N(c3ccc(F)cc3)C(C(=O)NC(C)(C)C)c3ccco3)n2)o1 (configuration not stated),31.9,–,–,–,–
COc1ccc(NC(=O)Cc2coc3ccc4ccccc4c23)cc1S(=O)(=O)N1CCOCC1,·,·,–,–,·
Cn1c(=O)c2c(nc(Oc3ccc4c(c3)OCO4)n2Cc2ccc(Br)cc2)n(C)c1=O,18,30,·,·,22
COc1ccc(-c2nc3c(c4nnc(SC(C)C(=O)Nc5ccccc5)n24)COC(C)(C)C3)cc1 (configuration not stated),·,·,–,5.2,·
C/C(O)=C(\C#N)c1nc2ccccc2[nH]1,·,·,–,–,·
CC1(c2ccc(Cl)c(Cl)c2)NC(=S)N2C1NC(=S)N2c1ccccc1 (configuration not stated),–,–,–,–,–
